22 sequences from the EternaBench riboswitch data can be followed below.

In data set [1] the test system is MS2 coat protein. The data set can be described thus: apparent Kd, MS2 coat protein; higher = weaker binding; RNA-MaP array; tryptophan 2.4 mM where present. The essentials:
(§1)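 Green signal was scaled to red-channel RNA signal and control-cluster median Fmax, and the apparent Kd was taken as the median of filtered per-cluster binding-curve fits. The binding series used SNAP-549-labelled MS2 coat protein from 0.7 or 1.5 nM, doubling to 3 µM, on designs transcribed by stalled E. coli RNA polymerase on Illumina sequencing-chip clusters. Each series ran without and then with constant ligand in 100 mM Tris-HCl pH 7.5, 80 mM KCl, 4 mM MgCl2, BSA, DTT, yeast tRNA and Tween-20.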

The test system of data set [2] is MS2 coat protein. The data set can be described thus: apparent Kd, MS2 coat protein; higher = weaker binding; RNA-MaP array; theophylline 2 mM where present. The essentials: as §1
Where [3] appears, read: designed as: ON switch for tryptophan, no ligand.
Setting [4] is: ligand present: tryptophan, designed as: ON switch for tryptophan.
[5] abbreviates: designed as: OFF switch for tryptophan, no ligand.
Setting [6] is: ligand present: tryptophan, designed as: OFF switch for tryptophan.
The mark [7] stands for this setting: designed as: OFF switch for theophylline, no ligand.
Setting [8] is: ligand present: theophylline, designed as: OFF switch for theophylline.
Where [9] appears, read: designed as: ON switch for theophylline, no ligand.
Setting [10] is: ligand present: theophylline, designed as: ON switch for theophylline.

Usually apparent Kd stands for the concentration giving half-maximal binding under the conditions of the assay.

On to “AUGCAGAACACGGCCGCCACUCAUUGUAGACAUGAGGAUCACCCAUGUAAUAGGGAUAUUUUAUUGAGGACCGGGUGUAAUGCAA”, for which the results for the “apparent Kd” value in data set [1] (setting [3]) and in data set [1] (setting [4]) were 51.1 nM and 28.9 nM, respectively.
For “AAAUAAACCUCGGCCGCCACUCGCCAUGAGGAUCACCCAUGUAACAUGAGGAUCACCCAUGUACAGAGGACCGGGAGGUCCUAGU” the same measures were 73 nM and 100 nM.
In the case of “GUUAUAUACUCGGCCGCCACUGAGAGAGUCAUGUAAACAUGAGGAUCACCCAUGUAAUAUAUAUACAGGACCGGGAGUAUAGUAA”, the “apparent Kd” value in data set [1] (setting [5]) amounted to 14.5 nM; in data set [1] (setting [6]), 13 nM.
For “CGCAACAUGAGGAUCACCCAUGUAAUGACGCGAGGACCGGUACGGCCGCCACUCGCCUGGCAGUGAGCGCAUGCGGCCUGGGUAU” the same measures were 11.1 nM and 12.2 nM.
“UUUGGCGGCGAUCUGGGUUUACCAGAUCGGCGAGGACCGGUACGGCCGCCACUCGUGUUUCUUUGACAUGAGGAUCACCCAUGUA”: the “apparent Kd” value turned out to be 62.5 nM in data set [1] (setting [3]) and 39.1 nM in data set [1] (setting [4]).
For “CGCCACUCGAGUGAUCCUCACGAGUGGCUACGAGGACCGGUACGGCCGCCACUCGAAUUAACAUGAGGAUCACCCAUGUACUCCA”, the “apparent Kd” value in data set [1] (setting [3]) came out at 93.6 nM; in data set [1] (setting [4]), 19.1 nM.
Consider “AGCCCUGUACUAGAUACCAGCUACAUGAGGAUCACCCAUGUGCGUCAAGACUGACUGUGUAGCCCUUGGCAGCUGCUCGCAUGUA”, for which the “apparent Kd” value came to 22.1 nM in data set [2] (setting [7]) and 32.2 nM in data set [2] (setting [8]).
For “AGAAUAACACAUGAGGAUCACCCAUGUGAUACCAGCUAGGAAACUAGCCCUUGGCAGCACAUAAUCCUCAUGAGCUGCCAUAAUA” the same measures were 12.8 nM and 21.4 nM.
As to “AUCUUGUACCGUAAUACUUUACGUUGGGAUACCAGCAUGGACCCAUGCCCUUGGCAGCUUUACAUGAGGAUCACCCAUGUUGUAG”, the “apparent Kd” value came to 36.6 nM in data set [2] (setting [9]) and 32.5 nM in data set [2] (setting [10]).
Regarding “AAGGUAUCACAGACAUGGGUGUACUGUGAUACCAGCUAGGAAACUAGCCCUUGGCAGCACAUGAGGAUCACCCAUGUAAGAAUAA”, the “apparent Kd” value in data set [2] (setting [7]) was found to be 47.4 nM; in data set [2] (setting [8]), 141 nM.
For “AAUGGCGUUGGUGAGGCGGUUAAUGGCGAUACCAGCGUGGAAACACGCCCUUGGCAGCGCCAAAACAUGAGGAUCACCCAUGUUA” the same measures were 14.7 nM and 139 nM.
For “UAUAUAUAUAUUGAUACCAGCAGAGAAAACGUAUAUCCUAACAUGAGGAUCACCCAUGUAUGCCCUUGGCAGCGAUAUAUAUAUA” the same measures were 24.3 nM and 31.4 nM.
As to “AAUAACAUGAGGAUCACCCAUGUAAAAGAUACCAGAUGCAUGAUGAUCCCUUGGCAGCUUAACGCUGAUUGAUUACAAUCAGCGA”, the “apparent Kd” value in data set [2] (setting [9]) was determined as 28.6 nM; in data set [2] (setting [10]) it was 87 nM.
The corresponding values for “AUCGUACCUGAGGAUACCAGCAUGUGAUCAUAACAUGAGGAUCACCCAUGUAAUCAGUGAUGCCCUUGGCAGCUUGGUCGAUACA” are 54.2 nM and 34.9 nM.
As for “AAAAUAAAUAAAACGCGUAACAUGAAGGAUACCAGCCAGAAAACUGGCCCUUGGCAGCCUCUACAUGAGGAUCACCCAUGUCGCG”, the “apparent Kd” value in data set [2] (setting [9]) was 331 nM; in data set [2] (setting [10]), 29.6 nM.
The corresponding values for “GCACUACAUGAGGAUCACCCAUGUGCAGAUACCAGAGGUGUAUGCCUCCCUUGGCAGCUGCGUCGCUCUGGAAACUUAUUGGUUU” are 18.4 nM and 22.7 nM.
Regarding “AUAUGAAAGAGUGAUACCAGACUACAUGAGGAUCACCCAUGUGACAUUUAAAUAUCAUUUGUCCCUUGGCAGCACAUUAAGUACA”, the “apparent Kd” value in data set [2] (setting [7]) turned out to be 38.8 nM; in data set [2] (setting [8]) it was 44.9 nM.
Consider “AUCGUACCUGAUGAUACCAGCAUGUGAUCAUAACAUGAGGAUCACCCAUGUAAUCAGUGAUGCCCUUGGCAGCAUGAUCGGUACA”, for which the “apparent Kd” value turned out to be 57.3 nM in data set [2] (setting [9]) and 26.3 nM in data set [2] (setting [10]).
The corresponding values for “AUUAAUAGUUGUGAUACCAGACUUACAUGAGGAUCACCCAUGUUACUUAAGUGUUUUGAUGUCCCUUGGCAGCACUGUUUAGUUA” are 25.5 nM and 13.4 nM.
The corresponding values for “UAAAACAUGAGGAUCACCCAUGUAAUUGAUACCAGAGUGAUGAUCCUCCCUUGGCAGCAAAACGCUGAUUGGAAACAAUCAGCGA” are 113 nM and 251 nM.
For “GGGCCCGGGCGCGAGCCCGGGCCCAUUGAUACCAGUGAAUGUGUACGCCCUUGGCAGCGAAUCCUAACAUGAGGAUCACCCAUGU” the same measures were 43.3 nM and 53.8 nM.
“GAACAUGAGGAUCACCCAUGUUAAACAGAUACCAGUGAUAUAAUACACCCUUGGCAGCUGAAGCUGAAUAAUAAUUCCCUCAAGC”: the results for the “apparent Kd” value in data set [2] (setting [9]) and in data set [2] (setting [10]) were 12 nM and 14.3 nM, respectively.
